From ChEMBL document CHEMBL4321877, “Development of Novel N-hydroxypyridone Derivatives as Potential Anti-Ischemic Stroke Agents” (J Med Chem, 2020)
The source made the active and inactive calls. No cut-off for these calls is given here.

How the values were obtained:
MRC5 = assay: Cytotoxicity against human MRC5 cells assessed as reduction in cell viability measured after 72 hrs by CCK8 assay; type: cell-based; settings: MRC5, 72 h
Procedure, shortened: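 MRC-5 cells grown in MEM with 10% FBS, NEAA, 5% CO2 at 37 °C; seeded 7000 cells/well, treated at several concentrations for 72 h. Viability by CCK-8 absorbance at 450 nm, expressed as % of vehicle-treated cells; IC50 reported as mean ± SD.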

[1] = Half life in mouse liver microsomes at 1 uM in presence of NADPH by LC-MS/MS analysis; type: ADME, Microsome
SH-SY5Y [2] = assay: Cytotoxicity against human SH-SY5Y cells assessed as reduction in cell viability measured after 24 hrs by MTT assay; type: cell-based
Procedure, shortened: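 SH-SY5Y cells (1:1 MEM/F12, 10% FBS) seeded 3 × 10^4 cells/well, grown 24 h, then exposed without insult for 24 h to 1.56–100 µM or to 1 and 10 µM (DMSO stock diluted in medium). MTT read at 490 nm; viability as % of untreated control.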

[3] = molecular target: Voltage-gated inwardly rectifying potassium channel KCNH2 (Homo sapiens, UniProt Q12809); assay: Inhibition of human ERG stably expressed in CHO cells at -80 mV by automated Qpatch electrophysiological assay; type: cell-based
Rattus norvegicus [4] = assay: Neuroprotective activity in iv dosed Sprague-Dawley rat model of middle cerebral artery occlusion-induced ischemia-reperfusion injury assessed as concentration required to reduce infarction volume to < 26% by TTC staining based assay; type: functional
Procedure, shortened: (§1)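 Male Sprague-Dawley rats under chloral hydrate (400 mg/kg, i.p.); nylon monofilament through the left internal carotid artery occluded the MCA origin for 2 h, then was withdrawn for reperfusion. Drug in 0.9% saline was injected via the tail vein immediately after reperfusion. After 24 h, 2 mm coronal sections were stained with 1% TTC at 37 °C for 15 min and fixed in 4% paraformaldehyde. Infarct % = (normal hemisphere − non-infarcted ischemic hemisphere)/normal hemisphere ×100. n=15-18, mean ± SEM.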

[5] = Solubility of the compound in […] incubated for 24 hrs by HPLC analysis; type: physicochemical
Rattus norvegicus [6] = assay: Neuroprotective activity in Sprague-Dawley rat model of middle cerebral artery occlusion-induced ischemia-reperfusion injury assessed as infarction volume at 3 mg/kg, iv by TTC staining based assay (reference value: 39%); type: functional; procedure, shortened: as §1
SH-SY5Y [7] = assay: Neuroprotective activity against H2O2-induced cell death in human SH-SY5Y cells assessed as cell viability at 1 to 4 uM preincubated for 2 hrs followed by H2O2-challenge by MTT assay (reference value: 45.73%); type: functional
SH-SY5Y [8] = assay: Neuroprotective activity against oxygen-glucose deprivation-induced morphological changes in human SH-SY5Y cells assessed as suppression of bright cell body appearance preincubated for 2 hrs followed by OGD-challenge and measured after 24 hrs by microscopic analysis; type: functional, cell-based
Procedure, shortened: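 SH-SY5Y cells treated immediately before 2 h OGD (glucose/serum-free, hypoxia chamber, 37 °C), then reoxygenated; morphology (neurites, cell body, cell number) inspected by light microscopy 24 h after insult.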

SH-SY5Y [9] = assay: (§2) Neuroprotective activity against oxygen-glucose deprivation-induced apoptosis in human SH-SY5Y cells assessed as viable cells at 4 uM preincubated for 2 hrs followed by OGD-challenge and measured after 24 hrs by Annexin V-FITC/propidium iodide staining-based flow cytometric method (reference value: 48.2%); type: functional; settings: read-out: Activity
Rattus norvegicus [10] = assay: Neuroprotective activity in Sprague-Dawley rat model of middle cerebral artery occlusion-induced ischemia-reperfusion injury assessed as infarction volume at 0.3 mg/kg, iv by TTC staining based assay (reference value: 39%); type: functional; procedure, shortened: as §1
SH-SY5Y [11] = assay: Neuroprotective activity against oxygen-glucose deprivation-induced morphological changes in human SH-SY5Y cells assessed as increase in cell number added immediately before OGD-challenge and measured after 24 hrs by microscopic analysis
SH-SY5Y [12] = assay: as §2, with “necrotic” for “viable”, “6.46%)” for “48.2%)”; type: functional
Rattus norvegicus [13] = assay: Neuroprotective activity in Sprague-Dawley rat model of middle cerebral artery occlusion-induced ischemia-reperfusion injury assessed as infarction volume at 1 mg/kg, iv by TTC staining based assay (reference value: 39%); type: functional; procedure, shortened: as §1
Rattus norvegicus [14] = assay: Neuroprotective activity in Sprague-Dawley rat model of middle cerebral artery occlusion-induced ischemia-reperfusion injury assessed as reduction in disease severity score at 1 mg/kg, iv measured 24 hrs post-reperfusion; type: functional, organism-based
Procedure, shortened: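 Male Sprague-Dawley rats anesthetized with chloral hydrate (400 mg/kg i.p.); left MCA occluded by intraluminal nylon suture for 2 h, then withdrawn. Compound in 0.9% saline given by tail vein immediately after reperfusion; body temperature held at 37.0 ± 0.5 °C. mNSS scored 24 h later; n = 15–18, mean ± SEM.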

SH-SY5Y [15] = assay: Neuroprotective activity against oxygen-glucose deprivation-induced morphological changes in human SH-SY5Y cells assessed as suppression of cell shrinkage […] and measured after 24 hrs by microscopic analysis; type: functional, cell-based
SH-SY5Y [16] = assay: Neuroprotective activity against oxygen-glucose deprivation-induced morphological changes in human SH-SY5Y cells assessed as suppression of neurite disappearance […] and measured after 24 hrs by microscopic analysis; type: functional, cell-based
HT-22 = assay: Neuroprotective activity against glutamate-induced cell death in mouse HT22 cells assessed as increase in cell viability up to 4 uM preincubated for 2 hrs followed by glutamate-challenge and measured after 24 hrs by MTT assay; type: functional, cell-based
Procedure, shortened: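 HT22 mouse hippocampal cells (DMEM, 10% FBS) seeded 5×10^4 cells/ml and grown 12 h. Compound added for 2 h, then 10 mM L-glutamic acid hydrochloride for 24 h. Viability by MTT at 490 nm as % of control; mean ± SD, n = 3.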

SH-SY5Y [17] = assay: as §2, with “late apoptotic” for “viable”, “28.2%)” for “48.2%)”; type: functional
SH-SY5Y [18] = assay: as §2, with “early apoptotic” for “viable”, “17.1%)” for “48.2%)”; type: functional

Voltage-gated inwardly rectifying potassium channel KCNH2, sequence (Q12809 whole entry, the tested form may be a part): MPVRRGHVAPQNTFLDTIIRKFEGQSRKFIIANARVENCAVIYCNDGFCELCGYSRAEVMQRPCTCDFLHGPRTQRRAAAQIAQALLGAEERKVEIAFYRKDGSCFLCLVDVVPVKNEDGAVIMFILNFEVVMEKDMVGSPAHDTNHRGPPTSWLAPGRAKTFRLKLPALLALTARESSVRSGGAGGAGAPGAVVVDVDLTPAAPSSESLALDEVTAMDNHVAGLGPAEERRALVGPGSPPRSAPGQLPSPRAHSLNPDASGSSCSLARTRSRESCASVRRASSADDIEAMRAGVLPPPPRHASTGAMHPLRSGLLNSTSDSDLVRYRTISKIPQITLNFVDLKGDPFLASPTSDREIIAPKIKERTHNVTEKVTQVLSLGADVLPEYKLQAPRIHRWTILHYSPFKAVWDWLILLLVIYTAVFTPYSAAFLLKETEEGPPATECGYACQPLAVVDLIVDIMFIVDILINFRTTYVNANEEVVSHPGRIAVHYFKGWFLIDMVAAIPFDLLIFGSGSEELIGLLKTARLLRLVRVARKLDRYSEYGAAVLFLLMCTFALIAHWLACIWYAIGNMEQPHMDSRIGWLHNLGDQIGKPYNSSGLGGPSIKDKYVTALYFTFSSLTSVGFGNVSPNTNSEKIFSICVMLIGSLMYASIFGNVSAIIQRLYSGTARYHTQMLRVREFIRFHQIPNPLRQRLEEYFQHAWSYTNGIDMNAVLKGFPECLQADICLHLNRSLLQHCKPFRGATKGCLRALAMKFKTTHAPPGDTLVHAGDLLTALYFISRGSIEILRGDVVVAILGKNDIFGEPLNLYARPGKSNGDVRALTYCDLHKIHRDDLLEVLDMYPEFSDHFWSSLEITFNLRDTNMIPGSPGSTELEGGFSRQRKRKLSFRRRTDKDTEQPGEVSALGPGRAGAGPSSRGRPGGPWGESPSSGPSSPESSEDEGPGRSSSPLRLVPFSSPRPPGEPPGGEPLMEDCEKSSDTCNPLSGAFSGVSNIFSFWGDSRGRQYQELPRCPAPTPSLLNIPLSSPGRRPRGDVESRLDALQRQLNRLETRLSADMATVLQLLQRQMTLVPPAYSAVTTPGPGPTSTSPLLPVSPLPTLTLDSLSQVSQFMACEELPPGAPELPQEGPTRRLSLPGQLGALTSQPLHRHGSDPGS

Cc1cc(C2CCCCC2)n(O)c(=O)c1.NCCO [CICLOPIROX OLAMINE]
IC50 (MRC5): 23.5 µM
half-life at 1 µM [1]: 0.886 h
IC50 (SH-SY5Y [2]): > 100 µM
IC50 [3]: > 40 µM
Activity (Rattus norvegicus [4]): 3 mg/kg
solubility ([5]; buffer, 24 h): 6.82 mg/mL
Activity (Rattus norvegicus [6]): 26%
Activity (SH-SY5Y [7]): <=80%

Cc1cc([C@@H]2C[C@@H]3CC[C@H]2C3)n(O)c(=O)c1.NCCO
Activity (SH-SY5Y [8]): Active
viability at 4 µM (SH-SY5Y [9]): 69.8%
IC50 (MRC5): 23.6 µM
Activity (Rattus norvegicus [10]): 25%
Activity (SH-SY5Y [11]): Active
Activity (SH-SY5Y [12]): 4.87%
half-life at 1 µM [1]: 1.53 h
Activity (Rattus norvegicus [13]): 23%
IC50 (SH-SY5Y [2]): > 100 µM
Activity (Rattus norvegicus [14]): Active
IC50 [3]: > 40 µM
Activity (SH-SY5Y [15]): Active
Activity (Rattus norvegicus [4]): 0.3 mg/kg
Activity (SH-SY5Y [16]): Active
Activity (HT-22): Active
solubility at 24 h [5]: 10.9 mg/mL
Activity (SH-SY5Y [7]): <=80%
Activity (SH-SY5Y [17]): 16%
Activity (SH-SY5Y [18]): 9.36%
